In paper PMC3779694 (Hepatology (Baltimore, Md.), 2011):
Entries after “also recorded” stand apart in the source; their conditions may differ.

Assays:
adults with NASH [1] = test: Adverse events, phase 2 trial; assay type: in vivo, human; settings: for Abdominal pain / Abdominal pain upper / Arthralgia / Asthenia / Back pain / Constipation / Diarrhea / Dizziness / Dry mouth / Dyspepsia / Fatigue / Gastroesophageal reflux disease / Headache / Nasopharyngitis / Nausea / No. of subjects with at least one AE / Pain in extremity / Somnolence / Total no. of events (AEs): during treatment
[2] = test system: patients with chronic hepatitis C virus (HCV) infection; settings: short-term treatment; cited from earlier work
[3] = Steady-state plasma pharmacokinetics of GS-9450; assay type: in vivo, human
In short: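 Plasma was assayed with a validated bioanalytical method. Steady-state Cmax, Tmax, T1/2 and AUCtau came from weeks 2–4 profiles by noncompartmental analysis. Trough samples were taken at weeks 1–4 and follow-up week 1. Dose proportionality of AUCtau and Cmax was tested by a power model across all fasted doses.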

adults with NASH [4] = test: Serum caspase-3-cleaved CK-18 fragments; assay type: in vivo, human; settings: mean (SD)
adults with NASH [5] = test: Exploratory pharmacokinetic/pharmacodynamic modeling; assay type: in vivo, human; settings: mean exposure with 40 mg; inhibitory Emax model

CC(C)[C@@]1(C(=O)N[C@H]2CC(=O)O[C@]2(O)CF)CC(c2nccc3ccccc23)=NO1 [GS-9450]
Abdominal pain (adults with NASH [1]; 5 mg (n = 26)): 2 (8) n (%)
Abdominal pain upper (adults with NASH [1]; 5 mg (n = 26)): 1 (4) n (%)
Arthralgia (adults with NASH [1]; 5 mg (n = 26)): 3 (12) n (%)
Asthenia (adults with NASH [1]; 5 mg (n = 26)): 1 (4) n (%)
Back pain (adults with NASH [1]; 5 mg (n = 26)): 2 (8) n (%)
Constipation (adults with NASH [1]; 5 mg (n = 26)): 0 n (%)
Diarrhea (adults with NASH [1]; 5 mg (n = 26)): 6 (23) n (%)
Dizziness (adults with NASH [1]; 5 mg (n = 26)): 0 n (%)
Dry mouth (adults with NASH [1]; 5 mg (n = 26)): 0 n (%)
Dyspepsia (adults with NASH [1]; 5 mg (n = 26)): 2 (8) n (%)
Fatigue (adults with NASH [1]; 5 mg (n = 26)): 5 (19) n (%)
Gastroesophageal reflux disease (adults with NASH [1]; 5 mg (n = 26)): 0 n (%)
Headache (adults with NASH [1]; 5 mg (n = 26)): 7 (27) n (%)
Nasopharyngitis (adults with NASH [1]; 5 mg (n = 26)): 0 n (%)
Nausea (adults with NASH [1]; 5 mg (n = 26)): 1 (4) n (%)
No. of subjects with at least one AE (adults with NASH [1]; 5 mg (n = 26)): 22 (85) n (%)
Pain in extremity (adults with NASH [1]; 5 mg (n = 26)): 0 n (%)
Somnolence (adults with NASH [1]; 5 mg (n = 26)): 2 (8) n (%)
Total no. of events (AEs) (adults with NASH [1]; 5 mg (n = 26)): 64
frequency of treatment-emergent AEs during the 4-week on-treatment period (adults with NASH [1]; 10 mg): 75%
Abdominal pain (adults with NASH [1]; 10 mg (n = 24)): 1 (4) n (%)
Abdominal pain upper (adults with NASH [1]; 10 mg (n = 24)): 4 (17) n (%)
Arthralgia (adults with NASH [1]; 10 mg (n = 24)): 1 (4) n (%)
Asthenia (adults with NASH [1]; 10 mg (n = 24)): 1 (4) n (%)
Back pain (adults with NASH [1]; 10 mg (n = 24)): 0 n (%)
Constipation (adults with NASH [1]; 10 mg (n = 24)): 0 n (%)
Diarrhea (adults with NASH [1]; 10 mg (n = 24)): 6 (25) n (%)
Dizziness (adults with NASH [1]; 10 mg (n = 24)): 0 n (%)
Dry mouth (adults with NASH [1]; 10 mg (n = 24)): 2 (8) n (%)
Dyspepsia (adults with NASH [1]; 10 mg (n = 24)): 1 (4) n (%)
Fatigue (adults with NASH [1]; 10 mg (n = 24)): 2 (8) n (%)
Gastroesophageal reflux disease (adults with NASH [1]; 10 mg (n = 24)): 0 n (%)
Headache (adults with NASH [1]; 10 mg (n = 24)): 4 (17) n (%)
Nasopharyngitis (adults with NASH [1]; 10 mg (n = 24)): 0 n (%)
Nausea (adults with NASH [1]; 10 mg (n = 24)): 3 (13) n (%)
No. of subjects with at least one AE (adults with NASH [1]; 10 mg (n = 24)): 18 (75) n (%)
Pain in extremity (adults with NASH [1]; 10 mg (n = 24)): 1 (4) n (%)
Somnolence (adults with NASH [1]; 10 mg (n = 24)): 0 n (%)
Total no. of events (AEs) (adults with NASH [1]; 10 mg (n = 24)): 67
frequency of treatment-emergent AEs during the 4-week on-treatment period (adults with NASH [1]; 40 mg): 80%
Abdominal pain (adults with NASH [1]; 40 mg (n = 25)): 1 (4) n (%)
Abdominal pain upper (adults with NASH [1]; 40 mg (n = 25)): 1 (4) n (%)
Arthralgia (adults with NASH [1]; 40 mg (n = 25)): 3 (12) n (%)
Asthenia (adults with NASH [1]; 40 mg (n = 25)): 0 n (%)
Back pain (adults with NASH [1]; 40 mg (n = 25)): 1 (4) n (%)
Constipation (adults with NASH [1]; 40 mg (n = 25)): 2 (8) n (%)
Diarrhea (adults with NASH [1]; 40 mg (n = 25)): 5 (20) n (%)
Dizziness (adults with NASH [1]; 40 mg (n = 25)): 2 (8) n (%)
Dry mouth (adults with NASH [1]; 40 mg (n = 25)): 1 (4) n (%)
Dyspepsia (adults with NASH [1]; 40 mg (n = 25)): 1 (4) n (%)
Fatigue (adults with NASH [1]; 40 mg (n = 25)): 2 (8) n (%)
Gastroesophageal reflux disease (adults with NASH [1]; 40 mg (n = 25)): 3 (12) n (%)
Headache (adults with NASH [1]; 40 mg (n = 25)): 4 (16) n (%)
Nasopharyngitis (adults with NASH [1]; 40 mg (n = 25)): 2 (8) n (%)
Nausea (adults with NASH [1]; 40 mg (n = 25)): 3 (12) n (%)
No. of subjects with at least one AE (adults with NASH [1]; 40 mg (n = 25)): 20 (80) n (%)
Pain in extremity (adults with NASH [1]; 40 mg (n = 25)): 2 (8) n (%)
Somnolence (adults with NASH [1]; 40 mg (n = 25)): 0 n (%)
Total no. of events (AEs) (adults with NASH [1]; 40 mg (n = 25)): 60
subjects who left the study because of a treatment-related AE (adults with NASH [1]; 40 mg, moderate facial flushing from day 1): One subject
overall safety and tolerability (adults with NASH [1]; 4 weeks, 1-40 mg): safe and well tolerated
serious adverse events during the on-treatment period (adults with NASH [1]; all GS-9450 doses, 4 weeks): No serious adverse events; also recorded: no serious AEs (SAEs)
deaths during the study (adults with NASH [1]; all groups): no deaths
effect on ALT levels [2]: reductions in alanine aminotransferase (ALT) levels
time by which steady state had been reached ([3]; daily dosing, all dose groups): 2–4 weeks
median Tmax ([3]; fasting conditions, steady state, plasma): 2 to 3 h
Cmax dose proportionality ([3]; from 1 to 40 mg): dose-proportional
CK-18 fragments, %Change at Week 4 (adults with NASH [4]; 1 mg once daily): 23 (81) %
CK-18 fragments, Change at Week 2 (adults with NASH [4]; 1 mg once daily): 164 (384) U/L
CK-18 fragments, Change at Week 4 (adults with NASH [4]; 1 mg once daily): 192 (584) U/L
CK-18 fragments, %Change at Week 4 (adults with NASH [4]; 5 mg once daily): 25 (120) %
CK-18 fragments, Change at Week 2 (adults with NASH [4]; 5 mg once daily): −116 (608) U/L
CK-18 fragments, Change at Week 4 (adults with NASH [4]; 5 mg once daily): 96 (641) U/L
CK-18 fragments, %Change at Week 4 (adults with NASH [4]; 10 mg once daily): −26 (38) %
CK-18 fragments, Change at Week 2 (adults with NASH [4]; 10 mg once daily): −460 (866) U/L
CK-18 fragments, Change at Week 4 (adults with NASH [4]; 10 mg once daily): −393 (723) U/L
mean CK-18 fragment levels had decreased to, by week 4 (adults with NASH [4]; 10 mg): 393 (723) U/L
CK-18 fragments, %Change at Week 4 (adults with NASH [4]; 40 mg once daily): −19 (32) %
CK-18 fragments, Change at Week 2 (adults with NASH [4]; 40 mg once daily): −140 (490) U/L
CK-18 fragments, Change at Week 4 (adults with NASH [4]; 40 mg once daily): −125 (212) U/L
mean CK-18 fragment levels had decreased to, by week 4 (adults with NASH [4]; 40 mg): 125 (212) U/L
response as percent of the maximal effect achievable with GS-9450 (week 4 difference in ALT or CK-18 fragments) (adults with NASH [5]): at least 82%
